PGC1a acetyl inh = inhibitors of PGC1a acetylation signal, primary screen, cell-based, U2OS, AlphaScreen, inhibitor mode. AID 651687, 2012. AlphaScreen anti-acetyl-lysine; with virally co-expressed GCN5 acetyltransferase. inhibition, % at 15.6 µM. 350,000 tested, 0.17% active;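 active means every replicate shows inhibition of at least 40%; inconclusive means mean inhibition at least 40% but some replicate below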;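 further: 0% = neutral control wells and 100% = positive control wells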
SIRT5 block = SIRT5 desuccinylase inhibitors, primary screen, biochemical, fluorescence imaging, single point, set 5 | Purified SirT5, succinyl-peptide AMC, trypsin-coupled fluorescence | 330,000 tested, 1.1% active | AID 652115, 2013 | inhibition, % at 15 µM; in the data active means inhibition above about 15%; inconclusive means no clear call, values can overlap the other calls
Target sequence (Q9NXA8 whole entry, looked up): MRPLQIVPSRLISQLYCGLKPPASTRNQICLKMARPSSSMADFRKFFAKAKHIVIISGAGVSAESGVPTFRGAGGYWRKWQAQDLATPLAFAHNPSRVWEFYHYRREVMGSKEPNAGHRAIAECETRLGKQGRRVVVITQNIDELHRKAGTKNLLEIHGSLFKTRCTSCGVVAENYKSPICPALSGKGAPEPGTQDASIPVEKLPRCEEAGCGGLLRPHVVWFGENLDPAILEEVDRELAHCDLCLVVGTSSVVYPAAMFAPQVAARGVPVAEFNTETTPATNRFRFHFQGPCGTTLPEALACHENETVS
S100A4 MyoIIA = inhibitors of S100A4-myosin IIA peptide binding, primary screen, biochemical, fluorescence polarization, TAMRA-MyoIIA peptide; Protein S100-A4 (Homo sapiens), P26447; inhibition, % at 10.7 µM; 360,000 tested, 0.14% active; AID 652163, 2013;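 active means mean inhibition of at least 70% across replicates, with every replicate also reaching that level; inconclusive means mean inhibition reaches 70% but some replicates fall short; inactive means mean inhibition below 70%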
Target sequence (P26447 whole entry, looked up): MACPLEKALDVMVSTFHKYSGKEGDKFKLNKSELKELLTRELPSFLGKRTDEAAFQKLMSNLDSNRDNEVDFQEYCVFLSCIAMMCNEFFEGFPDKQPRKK
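Assay system: human S100A4 monomer with TAMRA-labelled myosin IIA peptide / Buffer or medium: Calcium-containing HEPES buffer, pH 7.2 / Reagent: TAMRA-labelled myosin IIA heavy-chain peptide probe, 5 nM / Compound: one dose per compound / Timing: polarization read 5 min after assay mix addition, stable 5–60 min / Benchmarks: neutral control DMSO, positive control TFP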
DENV2 CPE rescue = inhibitors of DENV2 cytopathic effect, primary screen, cell-based, plate reader, single concentration. 350,000 tested, 1.7% active. CPE inhibition, % at 9.99 µM. DENV2-infected cells, cytopathic effect rescue; in the data active means CPE inhibition above about 20%, passing the limit was not always enough; inconclusive means no clear call, values can overlap the other calls; tested in BHK-21 cells;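 further: 0% = median of neutral control wells and 100% = median of positive control wells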
C2C12 statin = suppressors of statin myotoxicity in C2C12 myotubes, primary screen, cell-based, single point, plate reader; AID 602340, 2012; 330,000 tested, 0.78% active; rescue of ATP level, % at 7.49 µM; C2C12 myotubes + simvastatin, ATP luminescence, 48 h; scaled: DMSO 0, geranylgeraniol control 100;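 active means mean ATP rescue above about 67%, or every replicate alone reaching that limit, limit read from the data, passing the limit was not always enough; inconclusive means no clear call, values can overlap the other calls; inactive means mean under the limit and some replicate under it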;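 further: myotubes were challenged with 10 µM simvastatin during compound exposure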
The depositor's hits bear a star; ? = inconclusive; . = no result given; ! = a repeat was not active. Rows were chosen to be rich in hits. Some 2.9% of all compounds tested hit in one or more screens of this group.

SMILES	PGC1a acetyl inh	SIRT5 block	S100A4 MyoIIA	DENV2 CPE rescue	C2C12 statin
Cc1ccc(NC(=O)CCN2CCN(CCO)CC2)cc1Br	6	.	-1	20*	-4
C[C@@H]1CN([C@@H](C)CO)C(=O)c2cc(-c3ccc(F)cc3)cnc2O[C@H]1CN(C)C(=O)Cc1ccccn1	4	0	-2	5	-7
COc1ccc(S(=O)(=O)N(C)C[C@H]2Oc3c(NC(=O)Nc4c(C)noc4C)cccc3C(=O)N([C@@H](C)CO)C[C@@H]2C)cc1	9	.	.	.	.
COCC(=O)N(C[C@@H]1N[C@@H](CO)[C@@H]1c1ccc(C2=CCCC2)cc1)C(C)C	-3	.	.	?	-22
COc1ccc(NC(=O)[C@H](Cc2c[nH]c3ccccc23)NC(=O)[C@@H]2Cc3ccccc3CN2)cc1	63*	.	-4	-19	-6
CCCNC(=O)N1CC2(CCN(CC3CCCCC3)CC2)c2c([nH]c3cc(OC)ccc23)[C@@H]1CO	-9	.	5	?	.
COc1ccc(S(=O)(=O)N[C@@H]2C=C[C@@H](CC(=O)NCCc3ccncc3)O[C@H]2CO)cc1	2	1	-17	13	-8
O=C1C=C(c2c(O)ccc3ccccc23)c2ccccc2C1=O	54*	.	-7	-2	-5
C[C@@H]1CCCCO[C@@H](CN(C)C(=O)CCCN(C)C)[C@H](C)CN([C@@H](C)CO)C(=O)c2cc(NC(=O)Nc3cccc4ccccc34)ccc2O1	15	-4	8	13	.
COc1cc(NC(C)=O)c2ncccc2c1Br	-2	0	4	89*	2
CSc1nc(NC(C)=O)nc(C)c1Cl	7	.	.	.	147*
COc1ccccc1C(=O)N1C[C@@H]2[C@H](c3ccccc31)[C@H](CO)N2C(=O)C1CCCCC1	-2	-12	5	-2	3
O=C(N[C@@H]1CC[C@@H](CC(=O)N2CCN(c3ccccc3)CC2)O[C@H]1CO)c1ccncc1	8	-1	-8	31*	-3
COc1ccccc1NS(=O)(=O)c1cccc(C(=O)NCC(c2ccccc2OC)N2CCCC2)c1 (centres undefined)	13	15*	1	-4	25
O=C(C[C@@H]1C[C@@H]2c3cc(NS(=O)(=O)c4ccc(F)cc4)ccc3O[C@@H]2[C@H](CO)O1)NCCc1ccccc1	-8	-1	-3	58*	3
Cc1cc(NC(=O)CCNS(=O)(=O)c2ccc3[nH]c(=O)oc3c2)ccc1Br	-3	-6	10	3	3
O=C(c1ccc(F)cc1)N1CC(=O)N2[C@@H](CO)[C@@H](c3ccc(C#CC4CCCC4)cc3)[C@@H]2C1	-11	-1	-65	44*	.
COc1ccc(NC(=O)COc2ccc3c(c2)OCO3)cc1	-16	-2	-7	-5	-2
CC(C)NC(=O)N1[C@H](CO)[C@@H]2c3ccccc3N(C(=O)C3CC3)C[C@@H]21	-1	1	2	4	13
COc1cccc(NC(=O)N2[C@@H]3CNC[C@H]2C3c2ccc(/C=C/c3ccccc3)cc2)c1 (some centres undefined)	-4	3	-8	89*!	.
COc1ccc(S(=O)(=O)N2CCC3CC2c2cc(-c4ccc5c(c4)OCO5)ccc23)cc1 (centres undefined)	-5	-1	-1	89*	-3
CCC(=O)Nc1ccc2c(c1)C(=O)N(C)[C@@H]1CC[C@H](CC(=O)NC3CCCC3)O[C@H]1CO2	6	1	-2	43*	12
COc1ccc(NC(=O)C2CC2)cc1OC1CCCC1	.	.	.	.	0
COC(=O)C1=C(C)N(Cc2ccccc2)C(=NCCN2CCOCC2)N[C@H]1CCc1ccccc1	1	.	2	44*	-23
COc1ccccc1-c1ccc2c(c1)O[C@@H](CN(C)S(=O)(=O)c1ccc(F)cc1)[C@@H](C)CN([C@H](C)CO)S2(=O)=O	-27	20*	-34	3	-26
SMILES	PGC1a acetyl inh	SIRT5 block	S100A4 MyoIIA	DENV2 CPE rescue	C2C12 statin
C[C@H]1CN([C@@H](C)CO)C(=O)c2cccc(NC(=O)Nc3ccc4c(c3)OCO4)c2O[C@@H]1CN(C)Cc1ccccc1	10	7	-1	39*	.
C[C@@H]1CN([C@H](C)CO)C(=O)c2cc(NC(=O)CCC(F)(F)F)ccc2O[C@@H]1CN(C)Cc1ccc(C(F)(F)F)cc1	-4	10	6	2	12
CCCNC(=O)C[C@H]1CC[C@@H]2[C@H](COC[C@@H](O)CN2C(=O)c2cccnc2)O1	-4	1	-20	4	-7
C[C@H]1CN([C@@H](C)CO)S(=O)(=O)c2ccc(-c3ccc(C(=O)N(C)C)cc3)cc2O[C@@H]1CN(C)C(=O)C1CCC1	2	-2	-9	3	7
C[C@@H]1CCCCO[C@H](CN(C)C(=O)C2CCCCC2)[C@@H](C)CN([C@H](C)CO)C(=O)c2cc(NS(=O)(=O)c3ccc(Cl)cc3)ccc2O1	7	0	-4	3	.
C[C@H]1CN([C@@H](C)CO)S(=O)(=O)c2ccc(C3=CCCCC3)cc2O[C@@H]1CN(C)C(=O)c1ccc(F)cc1	-6	16*	15	6	-88
C[C@@H]1CN([C@H](C)CO)C(=O)c2cc(C#Cc3ccccc3F)cnc2O[C@@H]1CN(C)C	0	-7	-51	2	-2
Cc1ccc(S(=O)(=O)N2CCC3CC2c2cc(Cl)ccc23)cc1 (centres undefined)	-16	-2	-1	6	-15
C[C@H]1CN([C@@H](C)CO)C(=O)c2cc(NC(=O)C3CC3)ccc2O[C@H]1CN(C)S(C)(=O)=O	3	1	4	3	6
Cc1ccc(-c2ccc(CN3C(C)C(=O)N(Cc4cn(Cc5ccco5)nn4)CCS3(=O)=O)cc2)c(C)c1 (centres undefined)	11	27*	-8	0	9
COc1ccc(S(=O)(=O)N(C)C[C@@H]2Oc3ccc(NS(C)(=O)=O)cc3CC(=O)N([C@@H](C)CO)C[C@H]2C)cc1	7	2	5	48*	-22
CCCc1c(-c2cccc(Cl)c2)ncn1Cc1cccc(-c2ccccc2)c1	.	0	0	-1	.

Screening data from PubChem.
